Results on twelve compounds are retold here after ChEMBL document CHEMBL1123346, “Pyrimidinones. 3. N-substituted 6-phenylpyrimidinones and pyrimidinediones with diuretic/hypotensive and antiinflammatory activity” (J Med Chem, 1986).

Data set [1] is filed under the species Rattus norvegicus. The data set is described as follows: Diuretic activity in rats. The data set is classed as functional, Urine. Put shortly: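 Male rats (~160 g) fasted 24 h, water withheld 1.5 h, both withheld during test. Gavage 25 mL/kg 0.9% saline with 0.5% carboxymethylcellulose containing compound at 40 mg/kg; urine collected 5 h in metabolism cages. Two-stage test, T/C urine volume per stage; active if product of stage T/Cs ≥3.34.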

Data set [2] deals with Rattus norvegicus. The data set is described as follows: Inhibition of RPAR administered perorally at 100 mg/kg dose. The data set is classed as functional. The following applies: route oral. Put shortly:
(§1)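 Male Wistar rats (180-200 g), 5-10/group, dosed orally (water with Tween-80 suspension) 1 h before iv sensitization with 1 mg bovine serum albumin; 24-h fasted. 60 min later subplantar challenge with 200 µg anti-BSA in left hindpaw. Paw swelling by mercury displacement plethysmography at 2 h post-challenge.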

Data set [3] deals with Rattus norvegicus. The data set is described as follows: Blood pressure change in rats after oral administration of 50 mg/kg dose after 24 hours. It counts as functional. The essentials: (§2)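 Restrained female Sprague–Dawley rats with indwelling aortic cannulas exteriorized at the nape; direct arterial pressure via transducer, mean pressure by electrical integration of phasic pressure. Readings before and 4 and 24 h after oral dosing (carboxymethylcellulose suspension, 10 mL/kg). Value is change in mean arterial pressure, averaged over two animals.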

Data set [4] relates to Rattus norvegicus. The data set is described as follows: Inhibition of RPAR administered perorally at 50 mg/kg dose. The data set is classed as functional. The following applies: route oral. Put shortly:
as §1

The subject of data set [5] is Rattus norvegicus. Briefly: Blood pressure change in rats after oral administration of 50 mg/kg dose after 4 hours. The data set is classed as functional. The essentials:
as §2

Data set [6] deals with Rattus norvegicus. The data set is described as follows: Inhibition of RPAR administered perorally at 25 mg/kg dose. The data set is classed as functional. The following applies: route oral. The essentials:
as §1

The nature of data set [7]: Potassium salt excretion in conscious rat at the dose of 10 mg/kg expressed as urinary excretion in treated rats/urinary excretion in control rats. The data set is classed as ADME, organism-based, Urine. Also on record: dose 10 mg/kg. The following applies: in vivo. The essentials: (§3)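 Male rats (~160 g) fasted 24 h, water withheld 1.5 h; oral gavage of compound (0.3-100 mg/kg) in 25 mL/kg saline with 0.5% carboxymethylcellulose; 5 h urine collection in metabolism cages. Urine volume, Na+ and K+ (flame photometry) expressed as treated/control excretion ratio.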

Data set [8] is described as follows: Potassium salt excretion in conscious rat at the dose of 100 mg/kg expressed as urinary excretion in treated rats/urinary excretion in control rats. The data set is classed as ADME, organism-based, Urine. Also on record: dose 100 mg/kg. The following applies: in vivo. Put shortly: as §3
Data set [9] is described as follows: Sodium salt excretion in conscious rat at the dose of 1.0 mg/kg expressed as urinary excretion in treated rats/urinary excretion in control rats. It counts as ADME, organism-based, Urine. Also noted: dose 1 mg/kg. Conditions: in vivo. The essentials:
as §3

Data set [10] is described as follows: Sodium salt excretion in conscious rat at the dose of 0.3 mg/kg expressed as urinary excretion in treated rats/urinary excretion in control rats. The following applies: in vivo. The data set is classed as ADME, organism-based, Urine. Also noted: dose 0.3 mg/kg. Put shortly: as §3
The subject of data set [11] is Rattus norvegicus. Briefly: Compound was tested for urinary volume excretion in conscious rat at the dose of 1.0 mg/kg expressed as urinary excretion in treated rats/urinary excretion in control rats. It counts as ADME, organism-based, Urine. Also noted: dose 1 mg/kg. Conditions: in vivo. The essentials: as §3
Data set [12] is described as follows: Sodium salt excretion in conscious rat at the dose of 100 mg/kg expressed as urinary excretion in treated rats/urinary excretion in control rats. Also noted: dose 100 mg/kg. The following applies: in vivo. The data set is classed as ADME, organism-based, Urine. The essentials:
as §3

Data set [13] can be described thus: Sodium salt excretion in conscious rat at the dose of 30 mg/kg expressed as urinary excretion in treated rats/urinary excretion in control rats. Also noted: dose 30 mg/kg. Conditions: in vivo. The data set is classed as ADME, organism-based, Urine. Put shortly:
as §3

Data set [14] concerns Rattus norvegicus. Briefly: Compound was tested for urinary volume excretion in conscious rat at the dose of 10 mg/kg expressed as urinary excretion in treated rats/urinary excretion in control rats. Conditions: in vivo. It counts as ADME, organism-based, Urine. Also noted: dose 10 mg/kg. The essentials: as §3
Data set [15] in a line: Sodium salt excretion in conscious rat at the dose of 3.0 mg/kg expressed as urinary excretion in treated rats/urinary excretion in control rats. The following applies: in vivo. The data set is classed as ADME, organism-based, Urine. Also noted: dose 3 mg/kg. Put shortly: as §3
The nature of data set [16]: Potassium salt excretion in conscious rat at the dose of 1.0 mg/kg expressed as urinary excretion in treated rats/urinary excretion in control rats. The following applies: in vivo. It counts as ADME, organism-based, Urine. Also noted: dose 1 mg/kg. The essentials: as §3
Data set [17] has as its system Rattus norvegicus. The data set is described as follows: Compound was tested for urinary volume excretion in conscious rat at the dose of 100 mg/kg expressed as urinary excretion in treated rats/urinary excretion in control rats. It counts as ADME, organism-based, Urine. Also noted: dose 100 mg/kg. The following applies: in vivo. Put shortly: as §3
The test system of data set [18] is Rattus norvegicus. Briefly: Compound was tested for urinary volume excretion in conscious rat at the dose of 0.3 mg/kg expressed as urinary excretion in treated rats/urinary excretion in control rats. It counts as ADME, organism-based, Urine. Also noted: dose 0.3 mg/kg. Conditions: in vivo. The essentials:
as §3

The subject of data set [19] is Rattus norvegicus. The data set is described as follows: Compound was tested for urinary volume excretion in conscious rat at the dose of 3.0 mg/kg expressed as urinary excretion in treated rats/urinary excretion in control rats. The data set is classed as ADME, organism-based, Urine. Also noted: dose 3 mg/kg. Conditions: in vivo. The essentials:
as §3

Data set [20] in a line: Potassium salt excretion in conscious rat at the dose of 3.0 mg/kg expressed as urinary excretion in treated rats/urinary excretion in control rats. Also noted: dose 3 mg/kg. The data set is classed as ADME, organism-based, Urine. The following applies: in vivo. Put shortly:
as §3

Data set [21] can be described thus: Sodium salt excretion in conscious rat at the dose of 10 mg/kg expressed as urinary excretion in treated rats/urinary excretion in control rats. The data set is classed as ADME, organism-based, Urine. Also noted: dose 10 mg/kg. Conditions: in vivo. Put shortly:
as §3

The nature of data set [22]: Potassium salt excretion in conscious rat at the dose of 0.3 mg/kg expressed as urinary excretion in treated rats/urinary excretion in control rats. Also noted: dose 0.3 mg/kg. It counts as ADME, organism-based, Urine. Conditions: in vivo. Put shortly: as §3
For data set [23], the system named is Rattus norvegicus. Briefly: Compound was tested for urinary volume excretion in conscious rat at the dose of 30 mg/kg expressed as urinary excretion in treated rats/urinary excretion in control rats. Also noted: dose 30 mg/kg. It counts as ADME, organism-based, Urine. The following applies: in vivo. The essentials: as §3
Data set [24] can be described thus: Potassium salt excretion in conscious rat at the dose of 30 mg/kg expressed as urinary excretion in treated rats/urinary excretion in control rats. Also on record: dose 30 mg/kg. It counts as ADME, organism-based, Urine. The following applies: in vivo. Put shortly:
as §3

In the case of `Oc1nc(O)c(I)c(-c2ccccc2)n1`, the Diuretic activity in the data set filed under Rattus norvegicus [1] came out at 5.43. The compound also showed an inhibition in vivo at 100 mg/kg in the data set with Rattus norvegicus [2] of 48%. Also, the MABP change with Rattus norvegicus [3] was found to be 11 mmHg; in the data set on Rattus norvegicus [5] it was 7 mmHg. For the same compound, testing at 50 mg/kg in the data set with Rattus norvegicus [4] gave an inhibition in vivo of 41%.
Take `Nc1nc(O)c(I)c(-c2ccccc2)n1`: the inhibition in vivo at 100 mg/kg in the data set with Rattus norvegicus [2] was 8%. Also, the MABP change is given as -12 mmHg in the data set with Rattus norvegicus [3] and -7 mmHg in the data set with Rattus norvegicus [5]. Moreover, 50 mg/kg produced 3% inhibition in vivo in the data set with Rattus norvegicus [4].
For the compound `Cn1c(-c2ccccc2)c(I)c(=O)[nH]c1=O`, testing at 100 mg/kg in the data set with Rattus norvegicus [2] gave an inhibition in vivo of 73%. Further, the values for the MABP change in the data set with Rattus norvegicus [3] and in the data set on Rattus norvegicus [5] were -1 mmHg and 15 mmHg, respectively. This compound also came in with an inhibition in vivo at 25 mg/kg in the data set with Rattus norvegicus [6] of 33%. Also, 50 mg/kg produced 44% inhibition in vivo in the data set with Rattus norvegicus [4].
Consider `Oc1nc(O)c(Br)c(-c2ccccc2)n1`, for which the “K+ excretion” value in data set [7] turned out to be 0.9; in data set [8] it was 1.8; in data set [16] it was 1; in data set [20] it was 1; in [22] it was 1; in data set [24], 1.2. For the same compound, the “Na+ excretion” value in [9] amounted to 1.2; in data set [10], 1.2; in data set [12], 1.9; in data set [13], 1.4; in data set [15] it was 1; in data set [21] it was 1.2. The Urinary volume in the data set with Rattus norvegicus [11] was found to be 1; with Rattus norvegicus [14] it was 1.2; in the data set on Rattus norvegicus [17], 2.1; with Rattus norvegicus [18] it was 0.9; with Rattus norvegicus [19], 1.1; with Rattus norvegicus [23], 1.5. This compound displayed a Diuretic activity in the data set filed under Rattus norvegicus [1] of 3.53. At 100 mg/kg the inhibition in vivo with Rattus norvegicus [2] was 58%. In addition, the results for the MABP change with Rattus norvegicus [3] and with Rattus norvegicus [5] were 5 mmHg and 6 mmHg, respectively. Besides, at 50 mg/kg the inhibition in vivo with Rattus norvegicus [4] was 46%.
As to `Cn1c(=O)cc(-c2ccccc2)[nH]c1=O`, the MABP change with Rattus norvegicus [3] is 6 mmHg; with Rattus norvegicus [5], 0 mmHg.
The matching figures for `CN(C)c1nc(O)c(I)c(-c2ccccc2)n1`: 2 mmHg and 1 mmHg.
Regarding `Cn1c(-c2ccccc2)c(Cl)c(=O)[nH]c1=O`, the “K+ excretion” value in data set [7] is given as 1.3; in data set [8], 1.9; in [16] it was 1.2; in data set [20], 1.1; in data set [22], 0.9; in [24], 1.7. The “Na+ excretion” value in [9] was determined as 1.1; in [10], 1.1; in [12], 1.6; in data set [13], 1.6; in data set [15], 0.9; in data set [21] it was 1.1. In addition, the Urinary volume in the data set with Rattus norvegicus [11] turned out to be 0.9; in the data set on Rattus norvegicus [14], 1.1; in the data set on Rattus norvegicus [17], 1.6; with Rattus norvegicus [18] it was 0.9; in the data set with Rattus norvegicus [19] it was 0.8; in the data set with Rattus norvegicus [23] it was 1.6. This compound yielded a Diuretic activity in the data set filed under Rattus norvegicus [1] of 3.49. For the same compound, the MABP change in the data set on Rattus norvegicus [3] and in the data set with Rattus norvegicus [5] was 2 mmHg throughout.
As to `CN(C)c1nc(O)c(Br)c(-c2ccccc2)n1`, the MABP change with Rattus norvegicus [3] amounted to 2 mmHg; in the data set with Rattus norvegicus [5], 1 mmHg.
The matching figures for `N=C(N)NCCN1CCCCCCC1` [GUANETHIDINE]: 9 mmHg and -16 mmHg.
On to `Cn1c(=O)[nH]c(-c2ccccc2)c(I)c1=O`, for which the MABP change in the data set on Rattus norvegicus [3] is given as 4 mmHg; with Rattus norvegicus [5] it was 1 mmHg.
For `N=C(N)Nc1nc(O)c(I)c(-c2ccccc2)n1`, the MABP change in the data set with Rattus norvegicus [3] was 3 mmHg; with Rattus norvegicus [5] it was -2 mmHg.
On to `NS(=O)(=O)c1cc(C(=O)O)c(NCc2ccco2)cc1Cl` [FUROSEMIDE], for which the “K+ excretion” value in [7] amounted to 1.6; in data set [8] it was 3.2; in data set [16], 1; in data set [20], 1.3; in [22], 1; in data set [24], 2.2. For the same compound, the “Na+ excretion” value is 1.1 in [9]; 1.1 in data set [10]; 4.5 in data set [12]; 3.1 in data set [13]; 1.1 in data set [15]; 1.5 in data set [21]. In addition, the Urinary volume in the data set on Rattus norvegicus [11] is on record as 1.2; in the data set with Rattus norvegicus [14] it was 2.2; in the data set with Rattus norvegicus [17], 7.2; in the data set with Rattus norvegicus [18], 1.1; with Rattus norvegicus [19], 1.3; in the data set with Rattus norvegicus [23], 4.7. In the data set listed under Rattus norvegicus [1], this compound gave a Diuretic activity of 31.25. Besides, the MABP change with Rattus norvegicus [3] was -3 mmHg; in the data set with Rattus norvegicus [5], 1 mmHg.

For orientation: inhibition in vivo means the relative decrease from the control value, in per cent.
